Measured values from ChEMBL document CHEMBL5058577, “EUbOPEN Chemogenomics Library 2 (Multiplex)” (2022).

System: U2OS
Assay: Multiplex assay against U2OS
Assay type: toxicity, cell-based
Conditions: human
In short: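 Four dyes were applied at seeding to live cells: Hoechst33342, BioTracker Green Microtubule Cytoskeleton Dye, MitoTracker Red and Annexin V Alexa Fluor 680. Imaging after compound addition used a CQ1 microscope at 37°C and 5% CO2. CellPathfinder machine-learning gating then sorted cells into Hoechst high-intensity objects or normal cells, normal cells into healthy, pyknosed or fragmented nuclei, and pyknosed cells into mitotic or apoptotic, with tubulin, mitochondrial-mass and membrane-permeability phenotypes given as per cents of healthy-nucleus cells.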

[1] = 12 h, 1 µM, compound concentration 1 uM, replicate 1
[2] = 12 h, 1 µM, compound concentration 1 uM, replicate 2
[3] = 12 h, 10 µM, compound concentration 10 uM, replicate 1
[4] = 12 h, 10 µM, compound concentration 10 uM, replicate 2
[5] = 24 h, 1 µM, compound concentration 1 uM, replicate 1
[6] = 24 h, 1 µM, compound concentration 1 uM, replicate 2
[7] = 24 h, 10 µM, compound concentration 10 uM, replicate 1
[8] = 24 h, 10 µM, compound concentration 10 uM, replicate 2
[9] = 48 h, 1 µM, compound concentration 1 uM, replicate 1
[10] = 48 h, 1 µM, compound concentration 1 uM, replicate 2
[11] = 48 h, 10 µM, compound concentration 10 uM, replicate 1
[12] = 48 h, 10 µM, compound concentration 10 uM, replicate 2

CC(C)(C)c1ccc(CSc2cnn(C(C)(C)C)c(=O)c2Cl)cc1 [PYRIDABEN]
Population Apoptotic (%) [1]: 79%
Population Fragmented Nuclei (%) [1]: 28%
Population Healthy Nuclei (%) [1]: 61%
Population Hoechst High Intensity Objects (%) [1]: 3%
Population Membrane Permeable-Phenotype (%) [1]: 3%
Population Mitochondria Different-Phenotype (%) [1]: 1%
Population Mitotic Cells (%) [1]: 20%
Population Normal (%) [1]: 97%
Population Pyknosed Nuclei (%) [1]: 9%
Population Tubulin-Different-Phenotype (%) [1]: 2%
Total Cell Count [1]: 267
Population Apoptotic (%) [2]: 63%
Population Fragmented Nuclei (%) [2]: 11%
Population Healthy Nuclei (%) [2]: 81%
Population Hoechst High Intensity Objects (%) [2]: 0%
Population Membrane Permeable-Phenotype (%) [2]: 4%
Population Mitotic Cells (%) [2]: 36%
Population Normal (%) [2]: 99%
Population Pyknosed Nuclei (%) [2]: 7%
Population Tubulin-Different-Phenotype (%) [2]: 3%
Total Cell Count [2]: 152
Population Apoptotic (%) [3]: 83%
Population Fragmented Nuclei (%) [3]: 28%
Population Healthy Nuclei (%) [3]: 57%
Population Hoechst High Intensity Objects (%) [3]: 1%
Population Membrane Permeable-Phenotype (%) [3]: 5%
Population Mitochondria Different-Phenotype (%) [3]: 5%
Population Mitotic Cells (%) [3]: 16%
Population Normal (%) [3]: 98%
Population Pyknosed Nuclei (%) [3]: 14%
Population Tubulin-Different-Phenotype (%) [3]: 3%
Total Cell Count [3]: 209
Population Apoptotic (%) [4]: 87%
Population Fragmented Nuclei (%) [4]: 15%
Population Healthy Nuclei (%) [4]: 73%
Population Hoechst High Intensity Objects (%) [4]: 0%
Population Mitochondria Different-Phenotype (%) [4]: 2%
Population Mitotic Cells (%) [4]: 12%
Population Normal (%) [4]: 100%
Population Pyknosed Nuclei (%) [4]: 11%
Population Tubulin-Different-Phenotype (%) [4]: 2%
Total Cell Count [4]: 141
Population Apoptotic (%) [5]: 83%
Population Fragmented Nuclei (%) [5]: 28%
Population Healthy Nuclei (%) [5]: 58%
Population Hoechst High Intensity Objects (%) [5]: 1%
Population Membrane Permeable-Phenotype (%) [5]: 4%
Population Mitochondria Different-Phenotype (%) [5]: 1%
Population Mitotic Cells (%) [5]: 16%
Population Normal (%) [5]: 98%
Population Pyknosed Nuclei (%) [5]: 13%
Population Tubulin-Different-Phenotype (%) [5]: 1%
Total Cell Count [5]: 286
Population Apoptotic (%) [6]: 100%
Population Fragmented Nuclei (%) [6]: 19%
Population Healthy Nuclei (%) [6]: 75%
Population Hoechst High Intensity Objects (%) [6]: 2%
Population Membrane Permeable-Phenotype (%) [6]: 3%
Population Mitotic Cells (%) [6]: 0%
Population Normal (%) [6]: 97%
Population Pyknosed Nuclei (%) [6]: 5%
Total Cell Count [6]: 186
Population Apoptotic (%) [7]: 80%
Population Fragmented Nuclei (%) [7]: 22%
Population Healthy Nuclei (%) [7]: 61%
Population Hoechst High Intensity Objects (%) [7]: 2%
Population Membrane Permeable-Phenotype (%) [7]: 8%
Population Mitochondria Different-Phenotype (%) [7]: 3%
Population Mitotic Cells (%) [7]: 19%
Population Normal (%) [7]: 97%
Population Pyknosed Nuclei (%) [7]: 15%
Population Tubulin-Different-Phenotype (%) [7]: 6%
Total Cell Count [7]: 234
Population Fragmented Nuclei (%) [8]: 19%
Population Healthy Nuclei (%) [8]: 68%
Population Hoechst High Intensity Objects (%) [8]: 1%
Population Membrane Permeable-Phenotype (%) [8]: 6%
Population Mitochondria Different-Phenotype (%) [8]: 1%
Population Mitotic Cells (%) [8]: 20%
Population Normal (%) [8]: 98%
Population Pyknosed Nuclei (%) [8]: 12%
Population Tubulin-Different-Phenotype (%) [8]: 2%
Total Cell Count [8]: 167
Population Apoptotic (%) [9]: 76%
Population Fragmented Nuclei (%) [9]: 26%
Population Healthy Nuclei (%) [9]: 63%
Population Hoechst High Intensity Objects (%) [9]: 3%
Population Membrane Permeable-Phenotype (%) [9]: 6%
Population Mitochondria Different-Phenotype (%) [9]: 3%
Population Mitotic Cells (%) [9]: 23%
Population Normal (%) [9]: 96%
Population Pyknosed Nuclei (%) [9]: 9%
Population Tubulin-Different-Phenotype (%) [9]: 3%
Total Cell Count [9]: 361
Population Apoptotic (%) [10]: 84%
Population Fragmented Nuclei (%) [10]: 19%
Population Healthy Nuclei (%) [10]: 70%
Population Hoechst High Intensity Objects (%) [10]: 6%
Population Membrane Permeable-Phenotype (%) [10]: 5%
Population Mitotic Cells (%) [10]: 15%
Population Normal (%) [10]: 93%
Population Tubulin-Different-Phenotype (%) [10]: 2%
Total Cell Count [10]: 212
Population Apoptotic (%) [11]: 90%
Population Fragmented Nuclei (%) [11]: 20%
Population Healthy Nuclei (%) [11]: 64%
Population Hoechst High Intensity Objects (%) [11]: 4%
Population Membrane Permeable-Phenotype (%) [11]: 9%
Population Mitochondria Different-Phenotype (%) [11]: 4%
Population Mitotic Cells (%) [11]: 10%
Population Normal (%) [11]: 95%
Population Pyknosed Nuclei (%) [11]: 14%
Population Tubulin-Different-Phenotype (%) [11]: 6%
Total Cell Count [11]: 280
Population Apoptotic (%) [12]: 95%
Population Fragmented Nuclei (%) [12]: 16%
Population Healthy Nuclei (%) [12]: 70%
Population Hoechst High Intensity Objects (%) [12]: 3%
Population Membrane Permeable-Phenotype (%) [12]: 5%
Population Mitochondria Different-Phenotype (%) [12]: 6%
Population Mitotic Cells (%) [12]: 4%
Population Normal (%) [12]: 96%
Population Pyknosed Nuclei (%) [12]: 13%
Population Tubulin-Different-Phenotype (%) [12]: 4%
Total Cell Count [12]: 191
